For 41 molecules, inhibition, IC50 and selectivity ratio results are on record in ChEMBL document CHEMBL4393692, “Thiazolidinone/thiazole based hybrids - New class of antitrypanosomal agents” (Eur J Med Chem, 2019).

The test system of series [1] is Trypanosoma brucei brucei. The series can be described thus: Antitrypanosomal activity against bloodstream form of Trypanosoma brucei brucei 90-13 assessed as reduction in parasite growth at 10 ug/ml after 72 hrs by resazurin dye based fluorescence assay relative to control. The class given is functional. The note with it: 90-13, 72 h. An outline of the steps: (§1)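 Bloodstream forms grown in HMI9 + 10% FCS, 37°C, 5% CO2. Log-phase cells harvested at 3000xg and seeded at 10^5 cells/ml, exposed to test substance from DMSO stock at a single screening level of 10 or 1 µg/mL for 72 h. Resazurin added (final 45 µM), 4 h more, then fluorescence read. Growth inhibition expressed against DMSO control.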
(In general: Alamar Blue is a resazurin reagent that responds to reducing activity.)

Series [2] has as its system Trypanosoma brucei brucei. The series can be described thus: Antitrypanosomal activity against bloodstream form of Trypanosoma brucei brucei 90-13 reduction in parasite growth at 1 ug/ml after 72 hrs by resazurin dye based fluorescence assay relative to control. The format is functional. Conditions: for inhibition at 1 µg/mL: 90-13, 72 h. In a few lines: as §1
In series [3] the test system is Trypanosoma brucei brucei. In words: Antitrypanosomal activity against bloodstream form of Trypanosoma brucei brucei 90-13 reduction in parasite growth after 72 hrs by resazurin dye based fluorescence assay. The class given is functional, organism-based. The note with it: 90-13, 72 h. An outline of the steps:
(§2)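 Bloodstream parasites cultured in HMI9 with 10% FCS at 37°C under 5% CO2. Log-phase cells harvested at 3000xg, plated at 10^5 cells/ml with dilutions from 10 down to 0.625 µg/ml (DMSO stocks) for 72 h. Resazurin added at 45 µM final, fluorescence read after a further 4 h. Inhibition vs DMSO control. IC50 from dose-response curve, mean ± SD of three independent experiments.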

In series [4] the test system is Trypanosoma brucei gambiense. The series can be described thus: Antitrypanosomal activity against bloodstream form of Trypanosoma brucei gambiense Feo reduction in parasite growth after 72 hrs by resazurin dye based fluorescence assay. The class given is functional, organism-based. In a few lines:
as §2

Series [5] in a line: Cytotoxicity against human AB943 cells assessed as reduction in cell viability after 5 days resazurin dye based fluorescence assay. Conditions: 120 h. An outline of the steps: (§3)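 Human primary fibroblasts grown in RPMI with 25 mM HEPES pH 7.3 and 10% FCS, 37°C, 5% CO2. After trypsinisation, seeded at 5000 cells/well and incubated 24 h. Then washed and exposed to two-fold drug dilutions, final DMSO below 1%, for 5 days. Resazurin added, fluorescence read (ex 530/em 590 nm) after 4 h. Growth inhibition vs DMSO control. SI = IC50 fibroblast / IC50 T. b. gambiense.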

Series [6] in a line: Selectivity index, ratio of IC50 for human AB943 cells to IC50 of bloodstream form of Trypanosoma brucei gambiense Feo. The format is toxicity. The note with it: read-out: Ratio IC50. In a few lines:
as §3

pIC50: −log10 of the molar value. The source made the active and inactive calls. The calls are words filed in the database; no cut-off is given here. Where only a bound is given, the exact number is not on record here.

As to `O=C(O)CC1S\C(=N/N=C/C(Cl)=C/c2ccc([N+](=O)[O-])cc2)N(c2ccc(O)cc2)C1=O` (configuration not stated), the inhibition at 10 µg/mL in series [1] came to 25%. Moreover, the inhibition at 1 µg/mL in series [2] is -1.57%.
For the molecule `O=C(CC1S/C(=N\N=C2CCCCC2)NC1=O)Nc1ccc([N+](=O)[O-])cc1` (configuration not stated), in series [1], the inhibition at 10 µg/mL was 44.9%. Besides, in series [2], the inhibition entry was “inactive”.
For `CC12CCC(C/C1=N/N=C1/NC(=O)C(CC(=O)Nc3ccc(Cl)cc3)S1)C2(C)C` (configuration not stated), in series [1], the inhibition at 10 µg/mL worked out at 97.8%. Besides, the inhibition at 1 µg/mL in series [2] came out at 14.1%.
In turn, `O=C(CC1S/C(=N\N=C\c2c(-c3ccccc3)[nH]c3ccccc23)NC1=O)c1ccc2c(c1)CCCC2` (configuration not stated) gave a pIC50 in series [3] of 4.88.
`O=C(CC1S/C(=N\N=C\c2c(-c3ccccc3)[nH]c3ccccc23)NC1=O)Nc1ccc(Cl)cc1` (configuration not stated) showed a pIC50 in series [3] of 5.04.
`CC12CCC(C/C1=N/N=C1/NC(=O)C(CC(=O)Nc3ccc(Br)cc3)S1)C2(C)C` (configuration not stated): in series [1], the inhibition at 10 µg/mL came to 97%. In addition, the inhibition result in series [2] was “inactive”.
As for `CC(=O)OCCC1S/C(=N\N=C\c2c(-c3ccc(Cl)cc3)[nH]c3ccccc23)N(c2ccc(O)cc2)C1=O` (configuration not stated), the pIC50 is 6.42 in series [4] and under 4.05 in series [5]. Further, the selectivity ratio in series [6] is over 240.
With `O=C(CC1S\C(=N/N=C/C=C/c2ccccc2)N(Cc2ccco2)C1=O)Nc1cccc(C(F)(F)F)c1` (configuration not stated), the inhibition at 10 µg/mL in series [1] amounted to 98.9%. The inhibition at 1 µg/mL in series [2] stood at 5.06%.
Taken in the same sequence, the figures for `C=CCN1C(=O)C(CC(=O)c2ccc(F)cc2)S/C1=N\N=C\c1ccc(N(C)C)cc1` (configuration not stated) were 14.7% and 11.1%.
For `CCC1S/C(=N\N=C\c2c(-c3ccc([N+](=O)[O-])cc3)[nH]c3ccccc23)N(c2ccc(O)cc2)C1=O` (configuration not stated), the negative logarithm of the IC50 (pIC50) in series [4] is 6.85; in series [5], 5.07. Moreover, in series [6], the selectivity ratio worked out at 60.
Take `CCOC(=O)c1ccc(NC(=O)CC2S/C(=N\N=C\c3c(-c4ccccc4)[nH]c4ccccc34)NC2=O)cc1` (configuration not stated): the pIC50 in series [3] is 5.16.
Consider `O=C(CC1S\C(=N/N=C/C=C/c2ccccc2)NC1=O)Nc1ccc([N+](=O)[O-])cc1` (configuration not stated), for which, in series [1], the inhibition at 10 µg/mL was determined as 56.1%. Moreover, in series [2], the inhibition result was “inactive”.
Take `CCc1nn2c(/C=N/N=C3\SC(CCOC(C)=O)C(=O)N3c3ccc(O)cc3)c(-c3ccc(Br)cc3)nc2s1` (configuration not stated): the pIC50 in series [4] was 6.00; in series [5], 4.95. In series [6], the selectivity ratio turned out to be 11.
For the molecule `O=C(CC1S/C(=N\N=C2CCCCC2)NC1=O)Nc1ccc(F)cc1` (configuration not stated), in series [1], the inhibition at 10 µg/mL was -4.66%. In addition, the inhibition at 1 µg/mL in series [2] is -4.65%.
In series [3], `O=C(O)CCNC(=O)CC1S/C(=N\N=C\c2c(-c3ccccc3)[nH]c3ccccc23)NC1=O` (configuration not stated) had a negative-log IC50 (pIC50) of 4.46.
As to `O=C(CC1S\C(=N/N=C/C=C/c2ccccc2)N(c2ccc(O)cc2)C1=O)Nc1ccc(F)cc1` (configuration not stated), in series [1], the inhibition at 10 µg/mL was -8.23%. Further, the inhibition at 1 µg/mL in series [2] turned out to be 1.18%.
In the case of `CCc1nn2c(/C=N/N=c3/[nH]c(-c4ccc(Br)cc4)cs3)c(-c3ccc([N+](=O)[O-])cc3)nc2s1`, the pIC50 in series [4] is 5.92; in series [5], under 4.05. The selectivity ratio in series [6] is over 70.
For the molecule `O=C(CC1S/C(=N\N=C\c2c(-c3ccccc3)[nH]c3ccccc23)NC1=O)c1ccccc1` (configuration not stated), the results for the pIC50 in series [3] and in series [4] were 5.11 and 5.55, respectively.
The molecule `O=C(O)CCCCCNC(=O)CC1S/C(=N\N=C\c2c(-c3ccccc3)[nH]c3ccccc23)NC1=O` (configuration not stated) had a pIC50 in series [3] of 4.85.
For `CCOC(=O)c1s/c(=N\N=C\c2c(-c3ccc([N+](=O)[O-])cc3)nc3sc(CC)nn23)n(-c2ccc(O)cc2)c1C`, the values for the pIC50 in series [4] and in series [5] were 6.19 and under 4.10, respectively. In addition, in series [6], the selectivity ratio is over 130.
As for `O=C(CC1S/C(=N\N=C\c2ccco2)NC1=O)c1ccc2c(c1)CCCC2` (configuration not stated), in series [1], the inhibition at 10 µg/mL was determined as 10.9%. Besides, the inhibition at 1 µg/mL in series [2] came to 9.82%.
Turning to `C=CCSc1nn2c(/C=N/N=c3\sc(C(=O)OCC)c(C)n3-c3ccc(O)cc3)c(-c3ccccc3)nc2s1`, the pIC50 in series [4] was 6.20; in series [5] it was under 4.10. The selectivity ratio in series [6] was over 130.
Regarding `COc1cc(/C=N/N=C2\SC(CC(=O)c3ccc(F)cc3)C(=O)N2c2ccc(O)cc2)ccc1OCC(=O)O` (configuration not stated), the inhibition at 10 µg/mL in series [1] stood at 14.5%. In addition, in series [2], the inhibition at 1 µg/mL turned out to be 15.1%.
Take `C=CCSc1nn2c(/C=N/N=c3/[nH]c(C)c(C(=O)OCC)s3)c(-c3ccccc3)nc2s1`: the pIC50 in series [4] is 6.19; in series [5] it was 5.36. The selectivity ratio in series [6] was determined as 7.
Regarding `O=[N+]([O-])c1ccc(-c2[nH]c3ccccc3c2/C=N/Nc2nc(-c3ccc(Br)cc3)cs2)cc1`, the pIC50 in series [4] is 5.64; in series [5], under 4.02. In series [6], the selectivity ratio is over 40.
On to `C=CCSc1nn2c(/C=N/N=C3/NC(=O)C(CCOC(C)=O)S3)c(-c3ccccc3)nc2s1` (configuration not stated), for which the pIC50 in series [4] was 5.24; in series [5] it was 4.72. In addition, the selectivity ratio in series [6] is 3.
Consider `O=C(CC1S\C(=N/N=C/C=C/c2ccccc2)NC1=O)c1ccc(F)cc1` (configuration not stated), for which, in series [1], the inhibition at 10 µg/mL worked out at 57.3%. Moreover, the inhibition at 1 µg/mL in series [2] was 38.7%.
For `O=C(O)CC1SC(N/N=C/C=C/c2ccccc2[N+](=O)[O-])=NC1=O` (configuration not stated), in that order: 24.9% and 3.28%.
Molecule `O=C1N/C(=N/N=C/c2c(-c3ccccc3)[nH]c3ccccc23)SC1CCO` (configuration not stated) gave a pIC50 in series [3] of 6.77.
Same read-out and setting: as for `O=C(CC1S/C(=N\N=C\c2c(-c3ccccc3)[nH]c3ccccc23)NC1=O)c1ccc(F)cc1` (configuration not stated), the figure is 4.97.
Turning to `C=CCN1C(=O)C(CC(=O)c2ccc(F)cc2)S/C1=N\N=C\c1ccccc1` (configuration not stated), the inhibition at 10 µg/mL in series [1] amounted to 14.7%. Besides, in series [2], the inhibition at 1 µg/mL came out at 11.1%.
As for `CCc1nn2c(/C=N/N=c3\scc(-c4ccc(Br)cc4)n3-c3ccc(O)cc3)c(-c3ccc(Br)cc3)nc2s1`, the pIC50 is 6.32 in series [4] and under 4.15 in series [5]. The selectivity ratio in series [6] was over 150.
With `Cc1ccc(NC(=O)CC2S/C(=N\N=C3\CC4CCC3(C)C4(C)C)NC2=O)cc1` (configuration not stated), the inhibition at 10 µg/mL in series [1] turned out to be 30%. Further, the inhibition at 1 µg/mL in series [2] amounted to 4.18%.
Molecule `O=C(CC1S/C(=N\N=C\c2c(-c3ccccc3)[nH]c3ccccc23)NC1=O)Nc1ccc(Br)cc1` (configuration not stated) showed a pIC50 in series [3] of 5.10.
Turning to `CC12CCC(C/C1=N/N=C1/NC(=O)C(CC(=O)c3ccc(F)cc3)S1)C2(C)C` (configuration not stated), the inhibition at 10 µg/mL in series [1] turned out to be 42%. Besides, the inhibition at 1 µg/mL in series [2] came to 36.1%.
On to `O=C1N/C(=N/N=C/c2c(-c3ccc(Cl)cc3)[nH]c3ccccc23)SC1CCO` (configuration not stated), for which the pIC50 in series [4] was 5.83; in series [5] it was 5.05. In series [6], the selectivity ratio came out at 7.
Turning to `O=C(O)CCCNC(=O)CC1S/C(=N\N=C\c2ccco2)NC1=O` (configuration not stated), the inhibition at 10 µg/mL in series [1] is 10%. For the same molecule, the inhibition at 1 µg/mL in series [2] was 0.06%.
Turning to `CCOC(=O)c1sc(N/N=C/c2c(-c3ccc(Cl)cc3)[nH]c3ccccc23)nc1C`, the negative-log IC50 (pIC50) in series [4] is 6.28; in series [5], 4.69. Further, in series [6], the selectivity ratio amounted to 39.
Turning to `O=C(CC1S\C(=N/N=C/C=C/c2ccccc2)NC1=O)c1ccc2c(c1)CCCC2` (configuration not stated), the inhibition at 10 µg/mL in series [1] came out at 53.2%. The inhibition at 1 µg/mL in series [2] was determined as 7.69%.
For `O=C(CC1S/C(=N\N=C2CCCCC2)NC1=O)c1ccc(F)cc1` (configuration not stated), in that order: 98.5% and 8.16%.
For `C=CCSc1nn2c(/C=N/N=C3\SC(CC)C(=O)N3c3ccc(O)cc3)c(-c3ccccc3)nc2s1` (configuration not stated), the pIC50 in series [4] is 5.44; in series [5], under 4.05. Besides, in series [6], the selectivity ratio was over 26.

In general, inhibition refers to the change of the read-out against control, counted positive when it falls. For orientation: pIC50 means −log10 of the IC50, conventionally taken in molar units.
